Reference: ChEMBL document CHEMBL1165950, “Design and synthesis of new potent anticancer pyrazoles with high FLT3 kinase inhibitory selectivity” (Bioorg Med Chem, 2010)

What was measured:
Format in all cases: functional
SN12C = assay: Cytotoxicity against human SN12C cells assessed as cell growth at 1 uM after 48 hrs by sulforhodamine B assay; details: read-out: Activity
TK-10 [1] = assay: Cytotoxicity against human TK10 cells assessed as cell growth at 0.001 uM after 48 hrs by sulforhodamine B assay; details: TK-10, 48 h, read-out: Activity
SF-539 = assay: Cytotoxicity against human SF539 cells assessed as cell growth at 10 uM; details: read-out: Activity
In short: (§1)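 NCI-60 screen: cells grown in RPMI 1640 with 5% FBS and 2 mM L-glutamine, plated at 5000–40,000 cells/well according to doubling time, and preincubated 24 h at 37 °C, 5% CO2. The single 10 µM dose (DMSO stock) was added, then incubated 48 h. Cells were TCA-fixed and stained with 0.4% SRB, read at 515 nm, and growth % calculated against time-zero and control plates.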

SF-268 = assay: Growth inhibition of human SF268 cells after 48 hrs by sulforhodamine B assay; details: SF-268, 48 h; for CC50: read-out: LC50 (the source's name)
In short: (§2)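 NCI 60-cell screen, five-dose mode. Cells grown in RPMI 1640 with 5% FBS and 2 mM L-glutamine and plated at 5000-40,000 cells/well according to doubling time. After 24 h preincubation, a Tz plate was TCA-fixed. Five concentrations (10-fold or 1/2 log dilutions) were applied for 48 h at 37 °C. SRB staining read at 515 nm. IC50 taken from [(Ti-Tz)/(C-Tz)]×100 = 50.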

A498 [2] = assay: Growth inhibition of human A498 cells after 48 hrs by sulforhodamine B assay; details: A498, 48 h
In short: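 NCI five-dose SRB assay in RPMI 1640 with 5% FBS and 2 mM L-glutamine. Cells were preincubated 24 h, then exposed 48 h at 37 °C to five concentrations (10-fold or half-log serial dilutions from DMSO stocks). TCA fixation, SRB staining, and absorbance at 515 nm followed. IC50 was taken where [(Ti−Tz)/(C−Tz)]×100 = 50, with Tz as time-zero cell density.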

RXF 393 = assay: Cytotoxicity against human RXF393 cells assessed as cell growth at 0.01 uM after 48 hrs by sulforhodamine B assay; details: RXF 393, 48 h, read-out: Activity
HL-60(TB) = assay: Cytotoxicity against human HL-60(TB) cells assessed as cell growth at 1 uM after 48 hrs by sulforhodamine B assay; details: HL-60, 48 h, read-out: Activity
In short: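 NCI 60-cell panel. Cells are grown in RPMI 1640 with 5% FBS and 2 mM L-glutamine, seeded at 5000–40,000 cells/well according to doubling time, and preincubated 24 h. Time-zero plates are TCA-fixed. Compound from DMSO stock is given at five 10-fold or 1/2-log concentrations for 48 h at 37 °C, 5% CO2. Suspension cells are fixed with 80% TCA (final 16%) and SRB-stained, with absorbance at 515 nm. Percent growth is derived from Tz, control and test readings.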

TK-10 [3] = assay: Cytotoxicity against human TK10 cells assessed as cell growth at 0.01 uM after 48 hrs by sulforhodamine B assay; details: TK-10, 48 h, read-out: Activity
OVCAR-4 [4] = assay: Cytotoxicity against human OVCAR4 cells assessed as cell growth at 10 uM; details: read-out: Activity; in short: as §1
786-0 = assay: Cytotoxicity against human 786-0 cells assessed as cell growth at 10 uM; details: read-out: Activity
In short: (§3)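 Single-dose NCI-60 screen at 10 µM. Cells were grown in RPMI 1640 with 5% FBS and 2 mM L-glutamine, then treated for 48 h at 37 °C. Protein was measured by SRB staining with absorbance at 515 nm. Percentage growth was recorded, and inhibition percentage was calculated as 100 minus growth percentage.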

Malme-3M [5] = assay: Cytotoxicity against human MALME-3M cells assessed as cell growth at 10 uM after 48 hrs by sulforhodamine B assay; details: read-out: Activity
SK-MEL-5 = assay: Cytotoxicity against human SK-MEL-5 cells assessed as cell growth at 0.01 uM after 48 hrs by sulforhodamine B assay; details: SK-MEL-5, 48 h, read-out: Activity
NCI-H322M = assay: Cytotoxicity against human NCI-H322M cells assessed as cell growth at 0.001 uM after 48 hrs by sulforhodamine B assay; details: read-out: Activity
CCRF-CEM = assay: Cytotoxicity against human CCRF-CEM cells assessed as cell growth at 0.001 uM after 48 hrs by sulforhodamine B assay; details: read-out: Activity
In short: (§4)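 NCI-60 five-dose screen. Cells were grown in RPMI 1640 with 5% FBS and 2 mM L-glutamine, plated at 5000–40,000 cells/well and preincubated for 24 h. Time-zero plates were TCA-fixed. DMSO-solubilized drug was added at five concentrations (10-fold or ½-log serial dilutions) for 48 h at 37 °C, 5% CO2. Cells were TCA-fixed, stained with 0.4% SRB and read at 515 nm. Percent growth used time-zero, control and test absorbances.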

NCI/ADR-RES = assay: Cytotoxicity against human NCI/ADR-RES cells assessed as cell growth at 10 uM after 48 hrs by sulforhodamine B assay; details: read-out: Activity
A498 [6] = assay: Cytotoxicity against human A498 cells assessed as cell growth at 100 nM after 48 hrs by sulforhodamine B assay; details: A498, 48 h, read-out: Activity; in short: as §4
NCI-H522 = assay: Cytotoxicity against human NCI-H522 cells assessed as cell growth at 1 uM after 48 hrs by sulforhodamine B assay; details: NCI-H522, 48 h, read-out: Activity
U-251 = assay: Cytotoxicity against human U251 cells assessed as cell growth at 10 uM after 48 hrs by sulforhodamine B assay; details: U-251, 48 h, read-out: Activity
K562 = assay: Cytotoxicity against human K562 cells assessed as cell growth at 10 uM; details: read-out: Activity; in short: as §3
Malme-3M [7] = assay: Cytotoxicity against human MALME-3M cells assessed as cell growth at 0.001 uM after 48 hrs by sulforhodamine B assay; details: read-out: Activity
MDA-MB-435 = assay: Growth inhibition of human MDA-MB-435 cells after 48 hrs by sulforhodamine B assay; details: MDA-MB-435, 48 h; for CC50: read-out: LC50 (the source's name); in short: as §2
UO-31 = assay: Cytotoxicity against human UO31 cells assessed as cell growth at 0.001 uM after 48 hrs by sulforhodamine B assay; details: UO-31, 48 h, read-out: Activity
[8] = Cytotoxicity against human Hs 578T cells assessed as cell growth at 1 uM after 48 hrs by sulforhodamine B assay; details: read-out: Activity
HCT-116 = assay: Growth inhibition of human HCT116 cells after 48 hrs by sulforhodamine B assay; details: HCT-116, 48 h; for CC50: read-out: LC50 (the source's name); in short: as §2
OVCAR-4 [9] = assay: Growth inhibition of human OVCAR4 cells after 48 hrs by sulforhodamine B assay; details: OVCAR-4, 48 h; for CC50: read-out: LC50 (the source's name); in short: as §2
DU-145 = assay: Cytotoxicity against human DU145 cells assessed as cell growth at 0.001 uM after 48 hrs by sulforhodamine B assay; details: DU-145, 48 h, read-out: Activity

| SMILES | growth at 1 µM (SN12C) | growth at 0.001 µM (TK-10 [1]) | growth at 10 µM (SF-539) | GI50 (SF-268) | TGI (SF-268) | CC50 (SF-268) | GI50 (A498 [2]) | LC50 (A498 [2]) | TGI (A498 [2]) | growth at 0.01 µM (RXF 393) | growth at 1 µM (HL-60(TB)) | growth at 0.01 µM (TK-10 [3]) | growth at 10 µM (OVCAR-4 [4]) | growth at 10 µM (786-0) | growth at 10 µM (Malme-3M [5]) | growth at 0.01 µM (SK-MEL-5) | growth at 0.001 µM (NCI-H322M) | growth at 0.001 µM (CCRF-CEM) | growth at 10 µM (NCI/ADR-RES) | growth at 0.1 µM (A498 [6]) | other results |
| --- | --- | --- | --- | --- | --- | --- | --- | --- | --- | --- | --- | --- | --- | --- | --- | --- | --- | --- | --- | --- | --- |
| COc1cc(C)cc(-c2nn(CC#N)cc2-c2ccnc(-c3ccc(N(C)C)cc3)c2)c1 | 8% | 109% | -17.5% | 0.478 µM | 8.9 µM | > 100 µM | 0.246 µM | > 100 µM | 0.818 µM | 103% | -1% | 119% | 17.1% | 5.8% | 5% | 104% | 99% | 97% | -10% | -8% | growth at 1 µM (NCI-H522): -61%; growth at 10 µM (U-251): -32%; growth at 10 µM (K562): 9.86%; growth at 0.001 µM (Malme-3M [7]): 88%; GI50 (MDA-MB-435): 0.235 µM; TGI (MDA-MB-435): 0.613 µM; CC50 (MDA-MB-435): > 100 µM; growth at 0.001 µM (UO-31): 90%; growth at 1 µM [8]: -13%; GI50 (HCT-116): 0.353 µM; TGI (HCT-116): 1.64 µM; CC50 (HCT-116): > 100 µM; GI50 (OVCAR-4 [9]): 0.549 µM; TGI (OVCAR-4 [9]): > 100 µM; CC50 (OVCAR-4 [9]): > 100 µM; growth at 0.001 µM (DU-145): 103% |
| COc1cc(C)cc(-c2nn(CC#N)cc2-c2ccc(-c3cccc(C(C)=O)c3)nc2)c1 | 39% | 99% | 5.94% | 4.07 µM | 81.4 µM | > 100 µM | 1.08 µM | 72.5 µM | 5.14 µM | 89% | 2% | 100% | 31.7% | 18% | -1% | 91% | 94% | 96% | -14% | 53% | growth at 1 µM (NCI-H522): -14%; growth at 10 µM (U-251): -37%; growth at 10 µM (K562): 16.4%; growth at 0.001 µM (Malme-3M [7]): 97%; CC50 (MDA-MB-435): > 100 µM; growth at 0.001 µM (UO-31): 86%; growth at 1 µM [8]: -43%; GI50 (HCT-116): 2.33 µM; TGI (HCT-116): 10.6 µM; CC50 (HCT-116): 87.4 µM; GI50 (OVCAR-4 [9]): 3.76 µM; TGI (OVCAR-4 [9]): > 100 µM; CC50 (OVCAR-4 [9]): > 100 µM; growth at 0.001 µM (DU-145): 110% |
| Cc1cc(O)cc(-c2nn(CC#N)cc2-c2ccnc(-c3ccc(Oc4ccccc4)cc3)c2)c1 | -57% | 91% | 75.5% | 3.96 µM | 15.5 µM | 41.4 µM | 3.87 µM | 44.1 µM | 16.7 µM | 90% | -27% | 99% | 49.8% | 58.1% | -72% | 93% | 94% | 96% | -52% | 84% | growth at 1 µM (NCI-H522): 2%; growth at 10 µM (U-251): -98%; growth at 10 µM (K562): 15%; growth at 0.001 µM (Malme-3M [7]): 88%; GI50 (MDA-MB-435): 2.32 µM; TGI (MDA-MB-435): 6.84 µM; CC50 (MDA-MB-435): 60.6 µM; growth at 0.001 µM (UO-31): 91%; growth at 1 µM [8]: -23%; GI50 (HCT-116): 1.56 µM; TGI (HCT-116): 2.9 µM; CC50 (HCT-116): 5.38 µM; GI50 (OVCAR-4 [9]): 4.56 µM; TGI (OVCAR-4 [9]): 16 µM; CC50 (OVCAR-4 [9]): 48.6 µM; growth at 0.001 µM (DU-145): 104% |
